Measured values from ChEMBL document CHEMBL1157436, “Efficient synthesis and neuroprotective effect of substituted 1,3-diphenyl-2-propen-1-ones” (2008).

Legend:
Type in all cases: functional
[1] = DPPH radical scavenging activity at 200 uM
[2] = DPPH radical scavenging activity at 10 uM
[3] = DPPH radical scavenging activity at 50 uM
[4] = DPPH radical scavenging activity at 100 uM
BV-2 [5] = test: Inhibition of NO production in LPS-induced mouse BV2 microglia cells at 10 uM
In short: (§1)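 BV-2 microglia were exposed to LPS (1 µg/mL) alone or with compound at 10 or 20 µM for 24 h at 37 °C. Nitrite was then measured in medium sampled at the end of incubation. Data are mean ± SE of three independent experiments, each run in triplicate.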

[6] = Neuroprotective effect against glutamate-induced toxicity in ICR mouse cultured cortical neurons assessed as cell viability at 10 uM; conditions: Cortical neurone, read-out: Activity
In short: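 Cultured cortical neurons were co-treated with 60 µM glutamate and compound for 24 h at 37 °C. WST-1 was then added at 1:10 in the conditioned medium for 2 h at 37 °C. Formazan absorbance was read at 450 nm against a 650 nm reference and normalized to untreated control wells. Data are mean ± SE of three independent experiments in triplicate.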

BV-2 [7] = test: Inhibition of NO production in LPS-induced mouse BV2 microglia cells at 20 uM; in short: as §1

Compound | Activity [1] | Activity [2] | Activity [3] | Activity [4] | Activity (BV-2 [5]) | viability at 10 µM [6] | Activity (BV-2 [7])
COc1cc(/C=C/C(=O)c2ccc3c(c2)OCO3)ccc1O | 25.1% | 7.9% | 12% | 14.1% | 12.63 µM | 79% | 11.32 µM
COc1cc(/C=C/C(=O)c2cc(F)c(F)c(F)c2)ccc1O | 38% | 22.9% | 23.5% | 32% | 19.82 µM | 61% | 12.11 µM
Oc1ccc(/C=C/c2cc(O)cc(O)c2)cc1 | 33.8% | 9.45% | 8.44% | 28.4% |  |  | 
COc1cc(/C=C/C=O)ccc1O | 10.6% | 2.37% | 0.28% | 0.43% |  |  | 
COc1ccc(/C=C/C(=O)c2ccccc2)cc1O | 5.38% | 1.26% | 1.46% | 2.05% | 18.93 µM | 67% | 16.04 µM
COc1cc(/C=C/C(=O)c2ccccc2)ccc1O | 22.6% | 7.53% | 11.8% | 14.4% | 16.14 µM | 62% | 13.16 µM
Cc1c(C)c2c(c(C)c1O)CCC(C)(C(=O)O)O2 (stereo not drawn) | 78.2% | 12.1% | 30.2% | 62.4% |  |  | 
COc1ccc(/C=C/C(=O)c2ccc3c(c2)OCO3)cc1O | 11% | 8.75% | 9.14% | 9.63% | 21.3 µM | 69% | 12.44 µM
COc1ccc(/C=C/C(=O)c2ccc3c(c2)OCO3)cc1OC | 1.56% | 3.27% | 1.95% | 1.75% | 25.69 µM | 61% | 20.6 µM
COc1cc(/C=C/C(=O)c2ccc(OC)c(F)c2)ccc1O | 37.5% | 17.8% | 18.9% | 28.4% | 14.21 µM | 79% | 6.23 µM
COc1cccc(/C=C/C(=O)c2ccc3c(c2)OCO3)c1O | 22.2% | 13.9% | 14.9% | 18.6% | 22.62 µM | 56% | 16.44 µM
COc1ccc(/C=C/C(=O)c2ccc(OC)c(F)c2)cc1O | 5.02% | 1.55% | 1.68% | 2.73% | 23.4 µM | 80% | 19.98 µM
COc1ccc(/C=C/C(=O)c2cc(F)c(F)c(F)c2)cc1O | 5.29% | 1.99% | 2.71% | 3.25% | 25.07 µM | 63% | 22 µM
COc1cccc(/C=C/C(=O)c2ccccc2)c1O | 11% | 5.4% | 6.09% | 7.94% | 17.62 µM | 58% | 15.69 µM
COc1ccc(C(=O)/C=C/c2cccc(OC)c2O)cc1F | 2.87% | 1.74% | 1.14% | 2.42% | 19.55 µM | 75% | 14.19 µM
COc1cccc(/C=C/C(=O)c2cc(F)c(F)c(F)c2)c1O | 6.81% | 3.08% | 3.28% | 5.5% | 18.05 µM | 71% | 14.72 µM
